Assay outcomes from PubChem.
Rows were chosen to be rich in hits. Some 2.8% of all compounds tested hit in one or more screens of this group.
NPY1 pot ag – potentiates or activates human NPY-Y1 receptor; 220,000 tested, 0.37% active; NPY-Y1 expressing cells, potentiator/agonist activation; P25929; activation, % at 3.6 µM; in the data active means activation above about 33%, passing the limit was not always enough;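 further: cells stimulated with NPY at EC10 then isoproterenol at EC100; 0% = low agonist plus stimulus and 100% = saturating agonist plus stimulus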
Target sequence (P25929 whole entry, looked up): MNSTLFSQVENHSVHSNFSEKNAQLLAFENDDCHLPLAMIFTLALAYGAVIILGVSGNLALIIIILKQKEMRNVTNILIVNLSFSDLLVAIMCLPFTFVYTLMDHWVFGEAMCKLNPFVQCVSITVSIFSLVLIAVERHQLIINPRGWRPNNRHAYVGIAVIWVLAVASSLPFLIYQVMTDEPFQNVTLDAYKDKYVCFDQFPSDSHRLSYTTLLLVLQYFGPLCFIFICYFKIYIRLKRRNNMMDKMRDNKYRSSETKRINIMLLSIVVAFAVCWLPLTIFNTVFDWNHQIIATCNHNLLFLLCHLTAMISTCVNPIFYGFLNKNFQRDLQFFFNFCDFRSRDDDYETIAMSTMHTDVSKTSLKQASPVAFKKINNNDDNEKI
NPY Y2 blocker – blocks the human neuropeptide Y Y2 receptor; P49146; NPY-Y2 expressing cells, antagonist mode; inhibition, % at 2.7 µM; 140,000 tested, 0.99% active; AID 793; in the data active means inhibition above about 17%;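 further: 0% = vehicle with agonist challenge and 100% = reference antagonist with challenge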
EP2 modulator – modulates human prostaglandin E2 receptor EP2 signaling. P43116. AID 940. induction, % at 25 µM. 260,000 tested, 0.83% active. EP2-expressing cells, cAMP HTRF FRET, PGE2 co-stimulation;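 active means compounds whose cAMP rise, as percent of the full-agonist control response, exceeds 60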;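 further: rat C6 glioma line stably carrying human EP2 under a CMV promoter; the protocol text gives 20 µM as final concentration; 100% = response of wells given 1 µM PGE2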
Target sequence (P43116 whole entry, looked up): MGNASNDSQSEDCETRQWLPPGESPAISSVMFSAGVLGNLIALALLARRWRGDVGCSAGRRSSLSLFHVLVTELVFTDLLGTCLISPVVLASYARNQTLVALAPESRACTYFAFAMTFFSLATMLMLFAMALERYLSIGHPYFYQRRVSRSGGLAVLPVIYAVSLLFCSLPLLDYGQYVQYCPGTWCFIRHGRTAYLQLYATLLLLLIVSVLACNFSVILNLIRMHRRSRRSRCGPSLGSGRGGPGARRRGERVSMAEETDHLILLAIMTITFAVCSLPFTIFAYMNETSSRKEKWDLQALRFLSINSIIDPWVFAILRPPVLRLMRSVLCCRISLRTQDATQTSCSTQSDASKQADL
EP2 antag – blocks the human prostaglandin E2 receptor EP2; C6 glioma cells expressing human EP2, cAMP TR-FRET; cells stimulated with saturating PGE2; 260,000 tested, 0.52% active; P43116; AID 1422; inhibition, % at 25 µM;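 active means percent inhibition above 40 after rounding to a whole number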;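 further: rat C6 glioma host cells with rolipram phosphodiesterase inhibitor present; the protocol text gives 20 µM as final concentration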
NPY-Y1 antag – antagonists of human neuropeptide Y receptor Y1; HEK293-CNG Y1 cells, membrane potential fluorescence; NPY at EC95, then isoproterenol; inhibition, % at 3.6 µM; 200,000 tested, 1% active; AID 1040;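 active means inhibition above the campaign mean inhibition of all tested compounds plus 3 SD, cut at about 20% in these data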;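 further: 0% = DMSO wells given NPY plus isoproterenol and 100% = isoproterenol alone without NPY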
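Test system: HEK293 cells co-expressing NPY Y1 receptor and cyclic-nucleotide gated channel; Also added: NPY (25 nM), isoproterenol (1 µM), Ro 20-1724 (25 µM); Compound dosing: one concentration, 3.6 µM, in 0.4% DMSO; Timing: dye 3 h, compound 60 min room temperature, stimulation 45 min; Technique: Membrane-potential fluorescent dye readout.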
NPY2 pot ag – potentiates or activates human NPY-Y2 receptor | P49146 | cells expressing NPY-Y2, potentiator/agonist read-out | activation, % at 3.6 µM | 220,000 tested, 0.45% active; in the data active means activation above about 27%;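 further: cells stimulated with NPY near EC25 plus isoproterenol at EC100; 0% = vehicle plus submaximal agonist and 100% = vehicle plus saturating agonist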
NPY-Y1 confirm – confirmation of human NPY-Y1 receptor potentiators or agonists; activation, % at 3.6 µM; shares compounds with NPY1 pot ag; cell-based NPY-Y1 potentiator/agonist assay; 280 tested, 20% active; in the data active means activation above about 45%;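 further: cells challenged with NPY at its EC10 plus isoproterenol stimulus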
NPY-Y2 counter – potentiates or activates NPY-Y2, counter-screen for NPY-Y1 hits. shares compounds with NPY1 pot ag. HEK293-CNG cells, membrane-potential fluorescence (FLIPR), 1536-well. activation, % at 3.6 µM. 280 tested, 20% active
NPY-Y1 agonist – activates human NPY-Y1, counter-screen for NPY-Y1 potentiators; shares compounds with NPY1 pot ag; HEK293 Y1-CNGC, membrane potential fluorescence, agonist mode; activation, % at 3.6 µM; 280 tested, 50% active; AID 1697;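 active means percent activation above the mean of DMSO-only control wells plus 3 SD of those wells, cut at about 18% in these data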;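 further: cells challenged with isoproterenol plus Ro 20-1724 with no NPY in test wells; Y1 agonism lowers isoproterenol-driven cAMP and reduces probe fluorescence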
NPY-Y2 ag – activates human NPY-Y2, counter-screen for NPY-Y1 hits | activation, % at 3.6 µM | HEK293 Y2-CNGC, membrane potential fluorescence, agonist mode | shares compounds with NPY1 pot ag | 280 tested, 67% active;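 active means activation above the solvent-only control wells' mean plus 3 SD, cut at about 11% in these data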;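 further: 0% = DMSO with isoproterenol and 100% = 40 nM NPY maximal response; agonism lowers cAMP so well fluorescence drops in active wells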
CNGC inh 2 – counter-screen for NPY-Y1 potentiators or agonists: CNG channel inhibitors | 280 tested, 42% active | shares compounds with NPY1 pot ag | inhibition, % at 3.6 µM | HEK293-CNG parental, isoproterenol cAMP, membrane potential fluorescence;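 active means inhibition above the mean of stimulated solvent-only control wells plus 3 SD, cut at about 22% in these data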;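 further: 0% = isoproterenol-stimulated DMSO wells and 100% = unstimulated DMSO wells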
NPY-Y2 pot conf – human NPY-Y2 potentiation or agonism, confirmation; cell-based NPY-Y2 potentiator/agonist assay; 450 tested, 20% active; shares compounds with NPY2 pot ag; activation, % at 3.6 µM; AID 1539
NPY-Y1 counter – potentiates or activates NPY-Y1, counter-screen for NPY-Y2 hits | shares compounds with NPY2 pot ag | Y1 HEK293-CNG cells, membrane potential fluorescence | activation, % at 3.6 µM | 450 tested, 20% active; in the data active means activation above about 45%;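 further: cells stimulated with submaximal NPY then isoproterenol with phosphodiesterase inhibitor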
NPY-Y1 agonist 2 – activates human NPY-Y1, counter-screen for NPY-Y2 potentiators; shares compounds with NPY2 pot ag; HEK293 Y1-CNGC, membrane potential fluorescence, agonism; activation, % at 3.6 µM; 450 tested, 37% active;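 active means activation above the mean of DMSO-only control wells plus 3 SD, cut at about 18% in these data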;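 further: cells stimulated with 1 µM isoproterenol plus the PDE inhibitor Ro 20-1724; 0% = isoproterenol with DMSO and no NPY and 100% = 40 nM NPY; Y1 agonists lower the membrane potential dye signal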
CNGC inhibitor – blocks CNG channel activity, counter-screen for NPY-Y2 potentiators | 450 tested, 32% active | HEK293-CNG parental, isoproterenol cAMP, membrane potential fluorescence | AID 1703 | shares compounds with NPY2 pot ag | inhibition, % at 3.6 µM;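 active means inhibition above the control-well mean plus 3 SD of those wells, cut at about 22% in these data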;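 further: 0% = DMSO with isoproterenol and 100% = DMSO without isoproterenol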
NPY-Y2 ag 2 – NPY-Y2 agonism, counter-screen for Y2 potentiators | 450 tested, 56% active | shares compounds with NPY2 pot ag | HEK293 Y2/CNGC cells, membrane potential fluorescence, agonist mode | AID 1710 | activation, % at 3.6 µM;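 active means activation above the mean of solvent-only control wells plus 3 SD, cut at about 10% in these data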;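 further: cells stimulated by isoproterenol with no NPY added so direct agonism is tested; 0% = DMSO with isoproterenol alone and 100% = NPY at EC100 plus isoproterenol; agonism lowers probe fluorescence through less cAMP and CNG channel opening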
Starred values were filed as active, the others as inactive; · = no result given. Unless noted, no stated cut-off is given here; in the data, active means activation above about 33%; inactive means the rest.

SMILES	NPY1 pot ag	NPY Y2 blocker	EP2 modulator	EP2 antag	NPY-Y1 antag	NPY2 pot ag	NPY-Y2 pot conf	NPY-Y1 counter	NPY-Y1 agonist 2	CNGC inhibitor	NPY-Y2 ag 2	others
Fc1ccc(NC(=S)N2CCCN(c3ccc(C(F)(F)F)cn3)CC2)c(F)c1	24	·	-21	12	·	43*	2	-35	-24	-11	8
C=CCOc1ccc(NC(=O)C2CC(=O)N(c3ccc(Cl)cc3)C2)cc1 (stereo not drawn)	·	·	-8	6	·	·	·	·	·	·	·
O=S(=O)(c1cccc(NC(=S)N2CCN(c3cccc(Cl)c3)CC2)c1)C(F)F	7	-3	-6	3	-4	30*	10	-1	7	13	17*
O=C(NCc1ccc2c(c1)OCO2)[C@@H]1C=CCN1C(=O)C1CCCCC1	·	·	8	·	·	·	·	·	·	·	·
CCN(CC)c1ccc2c(c1)OC(N)=C(C#N)C2c1ccccc1 (stereo not drawn)	·	·	-36	5	·	·	·	·	·	·	·
COc1ccc(/C(O)=C2/C(=O)C(=O)N(C)C2c2ccccc2Cl)cc1OC (stereo not drawn)	·	·	43	16	·	·	·	·	·	·	·
O=C(Nc1cccnc1)c1ccc(COc2cc(Cl)ccc2Cl)o1	54*	2	-32	27	-10	6	·	·	·	·	·	NPY-Y1 confirm=18;NPY-Y2 counter=8;NPY-Y1 agonist=14;NPY-Y2 ag=16*;CNGC inh 2=18
Cc1ccc(O)c(-c2cc(-c3ccccc3[N+](=O)[O-])[nH]n2)c1	31	-7	-72	9	-12	35*	34*	38	36*	33*	35*
CC(=O)NC12CC3CC(C1)CC(C(=O)OCC(=O)Nc1ncc(Cl)c(C)c1Cl)(C3)C2	45*	1	17	6	-1	8	·	·	·	·	·	NPY-Y1 confirm=3;NPY-Y2 counter=-1;NPY-Y1 agonist=-5;NPY-Y2 ag=3;CNGC inh 2=-5
Cc1[nH]c(=O)[nH]c(=O)c1Cc1cccc2ccccc12	7	·	-6	10	1	6	·	·	·	·	·
CCOC(=O)CSc1ncc(OC)c(=O)[nH]1	0	1	4	5	1	9	·	·	·	·	·
N#Cc1cnn(-c2ccc(F)cc2)c1N	13	·	10	13	·	55*	-7	-14	-25	-7	-15
COC(=O)c1ccc(COc2ccc(C)cc2[N+](=O)[O-])o1	20	·	-8	9	·	56*	6	-10	-15	-10	6
Cc1c(C(C)C)c(=O)n(-c2ccc(S(=O)(=O)NCc3ccccc3)cc2)n1C	-23	·	-12	4	-1	35*	2	-40	-28	-9	1
Clc1ccccc1CN(CCCn1ccnc1)Cc1ccc2ncccc2c1	·	·	-6	8	·	·	·	·	·	·	·
CCOC(=O)C(=CNc1cc(C)nn1-c1ccc(C)cc1)C(=O)OCC	15	13	13	16	9	36*	2	-7	-7	-12	-2
N/C(=N\OC(=O)Cc1cccs1)c1ccc(Br)cc1	8	5	26	11	5	-4	·	·	·	·	·
N#CC1=C(N)OC2=C(C(=O)CC(c3ccco3)C2)C1c1ccc(OCc2c(F)cccc2Cl)cc1 (stereo not drawn)	63*	3	13	8	1	-27	·	·	·	·	·	NPY-Y1 confirm=-2;NPY-Y2 counter=-10;NPY-Y1 agonist=-3;NPY-Y2 ag=-10;CNGC inh 2=-3
CCOc1ccc2[nH]c(=O)c(CN(Cc3ccccc3)C(C)=O)cc2c1	·	·	-13	9	·	·	·	·	·	·	·
Cc1nc(N2CCOCC2)c2c(C)c(C(=O)Nc3ccccc3Cl)sc2n1	-19	·	-8	9	6	-10	·	·	·	·	·
COc1ccc(C)cc1NC(=O)Cn1nnc(-c2ccc(F)cc2)n1	·	·	-2	14	·	·	·	·	·	·	·
O=C(c1ccco1)N1CCN(C(=O)c2sccc2-c2ccccc2)CC1	4	9	15	4	4	27*	-3	-8	-15	-13	-18
Oc1ccc(Cl)cc1-c1cc(-c2ccco2)[nH]n1	41	-6	-37	13	-7	29*	26	38	33*	24*	31*
Clc1ccc(-c2noc(CN3CCCC3)n2)cc1	11	4	4	13	7	-10	·	·	·	·	·
CCCN(C(=O)CSc1cc(-c2ccccc2)c2ccc(OC)cc2n1)C1CCS(=O)(=O)C1 (stereo not drawn)	-23	8	33	4	1	-21	·	·	·	·	·
O=C(Nc1ccc(OCC(F)(F)C(F)F)c(C(F)(F)F)c1)c1ccccc1O	41	4	-19	15	6	61*	3	-17	-17	-11	1
O=C(O)c1cccc(S(=O)(=O)Nc2ccccc2Cl)c1	16	1	12	·	-3	14	·	·	·	·	·
O=Nc1c(O)n(Cc2c(Cl)cccc2Cl)c2ccccc12	24	6	11	5	-4	34*	8	2	14	-16	5
COc1cc2nc(NCC3CCCO3)n3nc(-c4cccnc4)nc3c2cc1OC (stereo not drawn)	15	-2	8	·	3	65*	-1	8	1	4	9
